Active and inactive are the calls of the source. The calls are words filed in the database; no cut-off is given here.
Key:
BT-549 [1] = experiment: Cytotoxicity against human BT549 cells after 48 hrs by neutral red assay relative to control; type: cell-based; conditions: BT-549, 48 h
How it was run: (§1)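 Cells grown in RPMI-1640 with 10% bovine calf serum and amikacin at 37°C, 5% CO₂. Seeded 25,000 cells/well, grown 24 h, then exposed to compounds diluted in serum-free medium for 48 h. Viability by Neutral Red uptake, % decrease versus vehicle control. IC50 from dose curves, triplicate means. Doxorubicin positive control.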

SK-MEL [2] = experiment: Cytotoxicity against human SK-MEL cells after 48 hrs by neutral red assay relative to control; type: cell-based; how it was run: as §1
[3] = Antiinflammatory activity in human SW1353 cells assessed as inhibition of PMA-induced NF-kappaB activity incubated for 30 mins prior to PMA challenge measured after 8 hrs by luciferase reporter gene assay; type: cell-based
How it was run: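 SW1353 cells in DMEM/F12 with 10% FBS, electroporated with NF-κB luciferase plasmid (160 V, one 70-ms pulse), plated at 1.25 × 10⁵ cells/well. After 24 h, graded compound concentrations added 30 min before PMA 70 ng/mL, then 8 h incubation. Luciferase read-out, % inhibition versus vehicle, IC50 from dose curves. Sp-1 reporter served as nonspecific control.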

Vero = experiment: Cytotoxicity against African green monkey Vero cells up to 25 ug/ml after 48 hrs by neutral red assay relative to control; type: cell-based; conditions: chlorocebus sabaeus
How it was run: (§2)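 Cells grown in RPMI-1640 with 10% bovine calf serum and amikacin at 37 °C, 5% CO2. Seeded at 25,000 cells/well and grown 24 h, then exposed 48 h to samples diluted in serum-free medium. Viability by Neutral Red; % decrease vs vehicle; IC50 from dose curves. Triplicate runs, mean reported; doxorubicin as positive control.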

KB = experiment: Cytotoxicity against human KB cells up to 25 ug/ml after 48 hrs by neutral red assay relative to control; type: cell-based; how it was run: as §2
[4] = Cytotoxicity against pig LLC-PK11 cells up to 25 ug/ml after 48 hrs by neutral red assay relative to control; type: cell-based, Sus scrofa; conditions: llc-pk11, 48 h; how it was run: as §2
SK-OV-3 = experiment: Cytotoxicity against human SKOV3 cells up to 25 ug/ml after 48 hrs by neutral red assay relative to control; type: cell-based; conditions: sk-ov-3, 48 h; how it was run: as §2
[5] = molecular target: T1, Nitric oxide synthase, inducible (Mus musculus) (UniProt P29477); experiment: Antiinflammatory activity in mouse RAW264.7 cells assessed as inhibition of LPS-induced iNOS activity up to 25 ug/ml incubated for 30 mins prior to LPS challenge measured after 24 hrs by Griess assay; type: cell-based
T1 sequence (whole entry): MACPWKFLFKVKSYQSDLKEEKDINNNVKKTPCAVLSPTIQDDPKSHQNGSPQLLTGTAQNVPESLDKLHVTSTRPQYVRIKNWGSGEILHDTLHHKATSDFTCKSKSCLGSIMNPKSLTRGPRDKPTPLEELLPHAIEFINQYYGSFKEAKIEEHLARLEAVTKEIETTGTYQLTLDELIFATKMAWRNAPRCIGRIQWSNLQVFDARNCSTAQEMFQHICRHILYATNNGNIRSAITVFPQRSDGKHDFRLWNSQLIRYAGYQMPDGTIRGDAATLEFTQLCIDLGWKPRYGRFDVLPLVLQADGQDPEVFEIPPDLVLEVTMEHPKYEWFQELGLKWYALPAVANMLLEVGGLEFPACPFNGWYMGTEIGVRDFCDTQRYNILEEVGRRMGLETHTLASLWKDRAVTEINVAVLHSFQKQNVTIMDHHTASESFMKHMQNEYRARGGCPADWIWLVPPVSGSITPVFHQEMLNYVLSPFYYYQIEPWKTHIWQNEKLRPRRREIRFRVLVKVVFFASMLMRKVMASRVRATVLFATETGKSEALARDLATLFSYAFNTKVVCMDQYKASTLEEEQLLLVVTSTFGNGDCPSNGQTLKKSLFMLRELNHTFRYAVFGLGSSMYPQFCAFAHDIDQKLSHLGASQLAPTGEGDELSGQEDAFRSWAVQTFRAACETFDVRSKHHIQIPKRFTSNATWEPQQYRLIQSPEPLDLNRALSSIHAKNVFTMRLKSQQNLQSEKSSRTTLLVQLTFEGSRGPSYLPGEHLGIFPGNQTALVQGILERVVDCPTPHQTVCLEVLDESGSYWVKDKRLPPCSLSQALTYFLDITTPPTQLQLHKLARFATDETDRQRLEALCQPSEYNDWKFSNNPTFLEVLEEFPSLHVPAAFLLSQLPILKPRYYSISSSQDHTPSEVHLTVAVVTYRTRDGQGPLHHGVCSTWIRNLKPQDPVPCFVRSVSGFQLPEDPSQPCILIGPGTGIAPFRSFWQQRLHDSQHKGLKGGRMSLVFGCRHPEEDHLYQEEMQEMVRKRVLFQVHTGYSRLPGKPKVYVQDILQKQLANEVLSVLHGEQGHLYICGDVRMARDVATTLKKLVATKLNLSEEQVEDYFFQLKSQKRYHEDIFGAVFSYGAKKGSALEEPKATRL
How it was run: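 RAW264.7 macrophages seeded at 50,000 cells/well and grown 24 h to ≥75% confluency. Compounds in serum-free medium added 30 min before LPS (5 μg/mL), then 24 h incubation. Nitrite in the supernatant measured with Griess reagent.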

SW1353 = experiment: Antiinflammatory activity in human SW1353 cells assessed as inhibition of PMA-induced NF-kappaB activity up to 25 ug/ml incubated for 30 mins prior to PMA challenge measured after 8 hrs by luciferase reporter gene assay; type: cell-based
How it was run: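 SW1353 chondrosarcoma cells grown in DMEM/F12 with 10% FBS at 37 °C, 5% CO2. Cells electroporated with an NF-κB luciferase plasmid (50 μg/mL, 160 V, one 70-ms pulse) and plated at 1.25 × 10⁵ cells/well. After 24 h, compound was added 30 min before PMA (70 ng/mL), then 8 h incubation. Luciferase read-out as % inhibition vs vehicle; IC50 from dose curves. Sp-1 served as a counter-screen.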

BT-549 [6] = experiment: Cytotoxicity against human BT549 cells up to 25 ug/ml after 48 hrs by neutral red assay relative to control; type: cell-based; conditions: bt-549, 48 h; how it was run: as §2
SK-MEL [7] = experiment: Cytotoxicity against human SK-MEL cells up to 25 ug/ml after 48 hrs by neutral red assay relative to control; type: cell-based; how it was run: as §2

inhibition [5]	Structure (SMILES)	IC50 (BT-549 [1]) [µM]	IC50 (SK-MEL [2]) [µM]	IC50 [3] [µM]	Activity (Vero)	Activity (KB)	Activity [4]	Activity (SK-OV-3)	inhibition (SW1353)	Activity (BT-549 [6])	Activity (SK-MEL [7])
–	O=c1sc2ccccc2n1CCCCCCN1CCN(CCn2c(=O)sc3ccccc32)CC1	25	25	2.95	Non-toxic	Non-toxic	Non-toxic	Non-toxic	–	–	–
inactive	O=c1oc2ccccc2n1CCN1CCN(CCn2c(=O)oc3ccccc32)CC1	–	–	–	Non-toxic	Non-toxic	Non-toxic	Non-toxic	inactive	Non-toxic	Non-toxic
–	O=c1oc2ccccc2n1CCCCCCN1CCN(CCCCn2c(=O)oc3ccccc32)CC1	–	–	1.24	Non-toxic	Non-toxic	Non-toxic	Non-toxic	–	Non-toxic	Non-toxic
inactive	O=c1sc2ccccc2n1CCCCN1CCN(CCn2c(=O)sc3ccccc32)CC1	–	–	–	Non-toxic	Non-toxic	Non-toxic	Non-toxic	inactive	Non-toxic	Non-toxic
–	O=c1oc2ccccc2n1CCCCCN1CCN(CCCn2c(=O)oc3ccccc32)CC1	–	–	–	Non-toxic	Non-toxic	Non-toxic	Non-toxic	inactive	Non-toxic	Non-toxic
–	O=c1oc2ccccc2n1CCCCCCN1CCN(CCCCCCn2c(=O)oc3ccccc32)CC1	18.5	21.3	–	Non-toxic	Non-toxic	Non-toxic	Non-toxic	inactive	–	–
–	O=c1sc2ccccc2n1CCCCCN1CCN(CCCn2c(=O)sc3ccccc32)CC1	14	16.8	1.46	Non-toxic	Non-toxic	Non-toxic	Non-toxic	–	–	–
–	O=c1oc2ccccc2n1CCCCCCN1CCN(CCn2c(=O)oc3ccccc32)CC1	–	–	3.07	Non-toxic	Non-toxic	Non-toxic	Non-toxic	–	Non-toxic	Non-toxic
–	O=c1oc2ccccc2n1CCCCCCN1CCN(CCCCCn2c(=O)oc3ccccc32)CC1	22.5	23	1.4	Non-toxic	Non-toxic	Non-toxic	Non-toxic	–	–	–
inactive	O=c1oc2ccccc2n1CCCCN1CCN(CCCCn2c(=O)oc3ccccc32)CC1	–	–	–	Non-toxic	Non-toxic	Non-toxic	Non-toxic	inactive	Non-toxic	Non-toxic
–	O=c1sc2ccccc2n1CCCCCN1CCN(CCCCn2c(=O)sc3ccccc32)CC1	22.1	17.5	1.18	Non-toxic	Non-toxic	Non-toxic	Non-toxic	–	–	–
–	O=c1oc2ccccc2n1CCCCCCN1CCN(CCCn2c(=O)oc3ccccc32)CC1	–	–	–	Non-toxic	Non-toxic	Non-toxic	Non-toxic	inactive	Non-toxic	Non-toxic
–	O=c1oc2ccccc2n1CCCCCN1CCN(CCn2c(=O)oc3ccccc32)CC1	–	–	–	Non-toxic	Non-toxic	Non-toxic	Non-toxic	–	Non-toxic	Non-toxic
–	C=C1C(=O)O[C@@H]2[C@H]3O[C@]3(C)CC/C=C(\C)CC[C@@H]12	–	–	2.57	–	–	–	–	–	–	–
inactive	O=c1oc2ccccc2n1CCCCN1CCN(CCn2c(=O)oc3ccccc32)CC1	–	–	–	Non-toxic	Non-toxic	Non-toxic	Non-toxic	inactive	Non-toxic	Non-toxic
inactive	O=c1sc2ccccc2n1CCN1CCN(CCn2c(=O)sc3ccccc32)CC1	–	–	–	Non-toxic	Non-toxic	Non-toxic	Non-toxic	inactive	Non-toxic	Non-toxic
inactive	O=c1oc2ccccc2n1CCCCN1CCN(CCCn2c(=O)oc3ccccc32)CC1	–	–	–	Non-toxic	Non-toxic	Non-toxic	Non-toxic	inactive	Non-toxic	Non-toxic
–	O=c1sc2ccccc2n1CCCCCCN1CCN(CCCn2c(=O)sc3ccccc32)CC1	25	12	2.4	Non-toxic	Non-toxic	Non-toxic	Non-toxic	–	–	–

Structure (SMILES)	inhibition [5]	IC50 (BT-549 [1]) [µM]	IC50 (SK-MEL [2]) [µM]	IC50 [3] [µM]	Activity (Vero)	Activity (KB)	Activity [4]	Activity (SK-OV-3)	inhibition (SW1353)	Activity (BT-549 [6])	Activity (SK-MEL [7])
O=c1oc2ccccc2n1CCCN1CCN(CCCn2c(=O)oc3ccccc32)CC1	inactive	–	–	4.91	Non-toxic	Non-toxic	Non-toxic	Non-toxic	–	Non-toxic	Non-toxic
O=c1sc2ccccc2n1CCCCN1CCN(CCCCn2c(=O)sc3ccccc32)CC1	inactive	–	–	2.28	Non-toxic	Non-toxic	Non-toxic	Non-toxic	–	Non-toxic	Non-toxic

From ChEMBL document CHEMBL3596194, “Design, synthesis and biological evaluation of bivalent benzoxazolone and benzothiazolone ligands as potential anti-inflammatory/analgesic agents” (Bioorg Med Chem, 2015)
